In ChEMBL document CHEMBL1122519, “Bispyridinamines: a new class of topical antimicrobial agents as inhibitors of dental plaque” (1984):
In brackets after ≈: the same amount, converted by molar mass.

Key:
[1] = test system: Actinomyces viscosus; assay: Compound is evaluated for minimal bactericidal concentration against plaque formation for Actinomyces viscosus; format: functional, organism-based
In short: (§1)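 Preformed in vitro plaques of S. mutans NCTC 10449 or A. viscosus M-100 were grown on ceramic hydroxylapatite under anaerobic conditions at 37 °C in sucrose-supplemented medium. Plaques were immersed for 30 min at 37 °C in compound at 0.3–20 mM, rinsed, and moved to broth containing bromocresol purple. Kill was judged by no acid production, no turbidity increase and no growth on plating at 48 h. Plaques were run in quadruplicate.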

[2] = test system: Actinomyces naeslundii; assay: Compound is evaluated for plaque-bactericidal index (PBI) against Actinomyces naeslundii 631; format: functional
[3] = test system: Actinomyces viscosus; assay: Compound is evaluated for plaque-bactericidal index (PBI) against Actinomyces viscosus M-100; format: functional
[4] = test system: Escherichia coli; assay: Antimicrobial minimum inhibitory concentration against Escherichia coli AB1932-1; format: functional
In short: (§2)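 Serial twofold tube dilution in tryptose phosphate broth. Each compound was prepared as a 1000 μg/mL aqueous stock and diluted in double-strength broth, then 2×10^5 cells were added. Tubes were incubated aerobically at 37 °C for 24 h. The MIC was taken as the lowest concentration with no visible growth.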

[5] = test system: Escherichia coli; assay: Minimum inhibitory concentration against Escherichia coli (Vogel); format: functional; in short: as §2
[6] = test system: Escherichia coli; assay: Antimicrobial minimum inhibitory concentration against Escherichia coli 100/B22; format: functional; in short: as §2
[7] = test system: Klebsiella pneumoniae; assay: Minimum inhibitory concentration against Klebsiella pneumonia 39645; format: functional; in short: as §2
[8] = test system: Pseudomonas aeruginosa; assay: Compound is evaluated for the antimicrobial minimum inhibitory concentration against Pseudomonas aeruginosa MGH-1; format: functional
[9] = test system: Streptococcus mutans; assay: Compound is evaluated for the effect of saliva upon the antiplaque activity at 50% of saliva and at 0.01 percentage of compound; + = Slight plaque accumulation; format: functional, organism-based
In short: (§3)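 Hydroxylapatite plate antiplaque assay against S. mutans run for 48 h, with two 1-min exposures to aqueous compound per 24 h. Growth medium contained 0, 5 or 50% pooled human saliva (paraffin-stimulated, centrifuged, filtered, membrane-sterilized). Plaque was stained with FD&C Red No. 3 and graded none, slight or moderate. Staining potential was scored on plates run without inoculum and graded none or slight.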

[10] = test system: Streptococcus mutans; assay: Compound is evaluated for the effect of saliva upon the antiplaque activity at 50% of saliva and at 0.025 percentage of compound; + = Slight staining; format: functional, organism-based; in short: as §3
[11] = test system: Streptococcus mutans; assay: Compound is evaluated for the effect of saliva upon the antiplaque activity at 50% of saliva and at 0.05 percentage of compound; + = Slight staining; format: functional, organism-based; in short: as §3
[12] = test system: Streptococcus sanguinis; assay: Compound is evaluated for plaque-bactericidal index (PBI) against Streptococcus sanguis 10558; format: functional
[13] = test system: Streptococcus mutans; assay: Compound is evaluated for the effect of saliva upon the antiplaque activity at 0% of saliva and at 0.01 percentage of compound; - = No plaque accumulation; format: functional, organism-based; in short: as §3
[14] = test system: Streptococcus mutans; assay: Compound is evaluated for the effect of saliva upon the antiplaque activity at 0% of saliva and at 0.025 percentage of compound; - = No plaque accumulation; format: functional, organism-based; in short: as §3
[15] = test system: Streptococcus mutans; assay: Compound is evaluated for the effect of saliva upon the antiplaque activity at 0% of saliva and at 0.05 percentage of compound; - = No plaque accumulation; format: functional, organism-based; in short: as §3
[16] = test system: Streptococcus mutans; assay: Compound is evaluated for the effect of saliva upon the antiplaque activity at 50% of saliva and at 0.025 percentage of compound; - = No plaque accumulation; format: functional, organism-based; in short: as §3
[17] = test system: Streptococcus mutans; assay: Compound is evaluated for the effect of saliva upon the antiplaque activity at 50% of saliva and at 0.05 percentage of compound; - = No plaque accumulation; format: functional, organism-based; in short: as §3
[18] = test system: Streptococcus mutans; assay: Compound is evaluated for the effect of saliva upon the antiplaque activity at 0% of saliva and at 0.025 percentage of compound; + = Slight staining; format: functional, organism-based; in short: as §3
[19] = test system: Streptococcus mutans; assay: Compound is evaluated for the effect of saliva upon the antiplaque activity at 0% of saliva and at 0.05 percentage of compound; + = Slight staining; format: functional, organism-based; in short: as §3
[20] = test system: Streptococcus mutans; assay: Compound is evaluated for the effect of saliva upon the antiplaque activity at 50% of saliva and at 0.01 percentage of compound; - = No staining; format: functional, organism-based; in short: as §3
[21] = test system: Streptococcus mutans; assay: Compound is evaluated for plaque-bactericidal index (PBI) against Streptococcus mutans 10449; format: functional
[22] = test system: Streptococcus mutans; assay: Compound is evaluated for minimum plaque inhibitory concentration using a standard test organism, Streptococcus mutans OMZ-61; format: functional
In short: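 S. mutans OMZ-61 in pH 7.0 beef extract–trypticase medium with 0.5% sucrose. Sterile ceramic hydroxylapatite plates got two 1-min soaks in 0.1–0.001% compound, each followed by 1-min air-drying, then a 5-min water rinse. Plates were put in inoculated medium at 37 °C anaerobically for 24 h. The cycle was repeated for a second 24 h. Plaque was stained with 1% FD&C Red No. 3. Value is the lowest concentration completely preventing plaque.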

[23] = test system: Staphylococcus aureus; assay: Compound is evaluated for the antimicrobial minimum inhibitory concentration against Staphylococcus aureus (Smith); format: functional; in short: as §2
[24] = test system: Streptococcus mutans; assay: Compound is evaluated for the effect of saliva upon the staining potential at 0% of saliva and at 0.01 percentage of compound; + = Slight staining; format: functional, organism-based; in short: as §3
[25] = test system: Streptococcus mutans; assay: Compound is evaluated for minimal bactericidal concentration against plaque formation for Streptococcus mutans; format: functional, organism-based; in short: as §1
[26] = Compound is evaluated for stain index; format: functional
In short: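 Ratio of the minimum concentration staining a plaque-free ceramic hydroxylapatite plate to the minimum plaque-inhibiting concentration, both run under the same conditions. Plates got two 1-min soaks (0.1–0.001%), each followed by air-drying, then a water rinse. They were then held 24 h anaerobically at 37 °C in sucrose beef-extract medium, with or without S. mutans OMZ-61, repeated once. Staining was 1-min 1% FD&C Red No. 3, scored visually.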

[27] = test system: Proteus mirabilis; assay: Compound is evaluated for the antimicrobial minimum inhibitory concentration against Proteus mirabilis MGH-1; format: functional; in short: as §2
[28] = test system: Proteus mirabilis; assay: Minimum antimicrobial inhibitory concentration against Proteus mirabilis MGH-1; format: functional; in short: as §2
[29] = test system: Pseudomonas aeruginosa; assay: Minimum antimicrobial inhibitory concentration against Pseudomonas aeruginosa MGH-2; format: functional; in short: as §2
[30] = test system: Streptococcus mutans; assay: Compound is evaluated for the effect of saliva upon the antiplaque activity of the compound at 0% of saliva and at 0.01 percentage of compound; - = No plaque accumulation; format: functional, organism-based; in short: as §3
[31] = test system: Streptococcus mutans; assay: Compound is evaluated for the effect of saliva upon the antiplaque activity of the compound at 0% of saliva and at 0.025 percentage of compound; - = No plaque accumulation; format: functional, organism-based; in short: as §3
[32] = test system: Streptococcus mutans; assay: Compound is evaluated for the effect of saliva upon the antiplaque activity of the compound at 0% of saliva and at 0.05 percentage of compound; - = No plaque accumulation; format: functional, organism-based; in short: as §3
[33] = test system: Streptococcus mutans; assay: Compound is evaluated for the effect of saliva upon the antiplaque activity of the compound at 50% of saliva and at 0.01 percentage of compound; - = No plaque accumulation; format: functional, organism-based; in short: as §3
[34] = test system: Streptococcus mutans; assay: Compound is evaluated for the effect of saliva upon the antiplaque activity of the compound at 50% of saliva and at 0.025 percentage of compound; - = No plaque accumulation; format: functional, organism-based; in short: as §3
[35] = test system: Streptococcus mutans; assay: Compound is evaluated for the effect of saliva upon the antiplaque activity of the compound at 50% of saliva and at 0.05 percentage of compound; - = No plaque accumulation; format: functional, organism-based; in short: as §3
[36] = test system: Streptococcus mutans; assay: Compound is evaluated for the effect of saliva upon the antiplaque activity of the compound at 0% of saliva and at 0.025 percentage of compound; - = No staining; format: functional, organism-based; in short: as §3
[37] = test system: Streptococcus mutans; assay: Compound is evaluated for the effect of saliva upon the antiplaque activity of the compound at 0% of saliva and at 0.05 percentage of compound; + = Slight staining; format: functional, organism-based; in short: as §3
[38] = test system: Streptococcus mutans; assay: Compound is evaluated for the effect of saliva upon the antiplaque activity of the compound at 50% of saliva and at 0.01 percentage of compound; - = No staining; format: functional, organism-based; in short: as §3
[39] = test system: Streptococcus mutans; assay: Compound is evaluated for the effect of saliva upon the antiplaque activity of the compound at 50% of saliva and at 0.025 percentage of compound; - = No staining; format: functional, organism-based; in short: as §3
[40] = test system: Streptococcus mutans; assay: Compound is evaluated for the inhibition of plaque-forming enzyme of Streptococcus mutans OMZ-61; format: functional
In short: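 S. mutans OMZ-61 was grown anaerobically at 37 °C for 24 h in glucose medium. The cell-free filtrate, adjusted to pH 5.5, served as the dextran/levan sucrase source. Reactions contained 3 μmol 14C-sucrose in citrate phosphate buffer pH 5.5 with 4% EtOH and ran 2 h at 37 °C. MeOH-insoluble polysaccharide was counted by scintillation. Compounds were tested at 50, 160 and 500 μg base/mL, with lower levels if needed, and I50 was read graphically.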

[41] = test system: Staphylococcus aureus; assay: Minimum antimicrobial inhibitory concentration against Staphylococcus aureus; format: functional; in short: as §2
[42] = test system: Streptococcus mutans; assay: Compound is evaluated for the effect of saliva upon the antiplaque activity of the compound at 50% of saliva and at 0.05 percentage of compound; + = Slight staining; format: functional, organism-based; in short: as §3
[43] = test system: Streptococcus mutans; assay: Compound is evaluated for the effect of saliva upon the staining potential of the compound at 0% of saliva and at 0.01 percentage of compound; - = No staining; format: functional, organism-based; in short: as §3
[44] = test system: Streptococcus mutans; assay: Minimum plaque inhibitory concentration using a standard test organism, Streptococcus mutans OMZ-61; format: functional, organism-based
In short: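 Ceramic hydroxylapatite plates were soaked twice for 1 min each in compound at […] (aqueous), air-dried and rinsed, then hung in sucrose beef-extract medium (pH 7.0) inoculated with late-log S. mutans OMZ-61. Incubation was anaerobic at 37 °C for 24 h, and treatment plus reinoculation were repeated for a second 24 h. Plaque was stained with 1% FD&C Red No. 3 and scored visually. The value is the lowest concentration giving no plaque while medium growth matched control.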

[45] = test system: Streptococcus mutans; assay: Compound is evaluated for the growth inhibition of Streptococcus mutans OMZ-61; format: functional
[46] = test system: Streptococcus mitis; assay: Compound is evaluated for plaque-bactericidal index (PBI) against Streptococcus mitis 90557
[47] = test system: Streptococcus sanguinis; assay: Compound is evaluated for plaque-bactericidal index (PBI) against Streptococcus sanguis 10558

## N=C(NCCCCCCNC(=N)NC(=N)Nc1ccc(Cl)cc1)NC(=N)Nc1ccc(Cl)cc1 [CHLORHEXIDINE]
[1]
  Concentration: 1.6 mM
[2]
  PBI: 19.2
[3]
  PBI: 19.2
[4]
  MIC: 0.5 µg/mL (≈ 0.989 µM)
[5]
  MIC: 0.5 µg/mL (≈ 0.989 µM)
[6]
  MIC: 1 µg/mL (≈ 1.98 µM)
[7]
  MIC: 3.9 µg/mL (≈ 7.72 µM)
[8]
  MIC: 15.6 µg/mL (≈ 30.9 µM)
[9]
  Plaque accum: No plaque accumulation
[10]
  Staining potential: No staining
[11]
  Staining potential: No staining
[12]
  PBI: 32
[13]
  Plaque accum: No plaque accumulation
[14]
  Plaque accum: No plaque accumulation
[15]
  Plaque accum: No plaque accumulation
[16]
  Plaque accum: No plaque accumulation
[17]
  Plaque accum: No plaque accumulation
[18]
  Staining potential: No staining
[19]
  Staining potential: No staining
[20]
  Staining potential: No staining
[21]
  PBI: 25.6
[22]
  Min plague Inhibitory: 0.005%
[23]
  MIC: 0.2 µg/mL (≈ 0.396 µM)
[24]
  Staining potential: No staining
[25]
  Concentration: 3.2 mM
[26]
  Stain index: 1
[27]
  MIC: 15.6 µg/mL (≈ 30.9 µM)

## CCCCCCCCN=c1ccn(CCCCCCCCCCn2ccc(=NCCCCCCCC)cc2)cc1.Cl.Cl [OCTENIDINE HYDROCHLORIDE]
[1]
  Concentration: 1.6 mM
[2]
  PBI: 19.2
[3]
  PBI: 19.2
[4]
  MIC: 1 µg/mL
[5]
  MIC: 1 µg/mL
[6]
  MIC: 1 µg/mL
[7]
  MIC: 2 µg/mL
[28]
  MIC: 2 µg/mL
[29]
  MIC: 3.9 µg/mL
[30]
  Plaque accum: No plaque accumulation
[31]
  Plaque accum: No plaque accumulation
[32]
  Plaque accum: No plaque accumulation
[33]
  Plaque accum: No plaque accumulation
[34]
  Plaque accum: No plaque accumulation
[35]
  Plaque accum: No plaque accumulation
[36]
  Staining potential: No staining
[37]
  Staining potential: No staining
[38]
  Staining potential: No staining
[39]
  Staining potential: No staining
[21]
  PBI: 25.6
[40]
  I50: 31 (ug of base) ml-1
[41]
  MIC: 1 µg/mL
[42]
  Staining potential: No staining
[43]
  Staining potential: No staining
[25]
  Concentration: 3.2 mM
[44]
  Concentration: 0.005%
[26]
  Stain index: 10
[45]
  MIC: 1 (ug of base) ml-1
[46]
  PBI: 32
[47]
  PBI: 32
